Assay outcomes deposited in PubChem BioAssay by Sanford-Burnham Center for Chemical Genomics.
SENP8 block-1: SENP8 (human) protease inhibition; recombinant SENP8, Nedd8 substrate fluorescence; inhibition, % at 20 µM; actives 0.64% (n = 360,000); in the data active means inhibition mostly above about 40%, no sharp cut-off; inactive means mostly below about 27%
SENP1 FRET inh: blocks the human SENP1 SUMO protease catalytic domain; Q9P0U3; inhibition, % at 10 µM; actives 0.21% (n = 360,000); AID 624204; recombinant SENP1 catalytic domain, CyPet-SUMO1-YPet FRET cleavage;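 active means inhibition at least 30% at 10 µM, raw YFP signal under a set limit, fluorescence ratio 0.5 to 1.5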;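 further: 0% = enzyme with DMSO and 100% = no enzyme wells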
Target sequence (Q9P0U3 419-644 limits assumed): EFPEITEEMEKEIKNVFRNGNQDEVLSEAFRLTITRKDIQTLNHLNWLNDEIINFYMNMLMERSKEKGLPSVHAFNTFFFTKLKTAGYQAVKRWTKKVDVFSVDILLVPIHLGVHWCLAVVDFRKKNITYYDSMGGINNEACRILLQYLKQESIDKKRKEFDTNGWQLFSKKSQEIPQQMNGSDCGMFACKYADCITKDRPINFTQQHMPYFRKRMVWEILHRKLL
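Material: hSENP1 catalytic domain, recombinant; medium: Tris pH 8 with BME, BSA, NP40 and catalase; compound: single concentration of 10 µM compound, 0.5% DMSO final; technique: FRET read of cyan and yellow fluorescence; timing: 50 min enzyme reaction, room temperature, light-protected; reagent: SFCypet-SUMO1-SFYpet substrate at 25 nM; control set: no-enzyme low, enzyme-DMSO high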
SENP7 block: SENP7 protease inhibition; recombinant SENP7, Z-RLRGG-aminoluciferin luminescence, 40 min; inhibition, % at 5 µM; actives 1.5% (n = 330,000);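 active means inhibition above about 50% at the single test dose, limit read from the data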;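 further: plate controls were DMSO with enzyme for no effect and no enzyme buffer wells for full effect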
SENP8 block-2: SENP8 protease inhibition. purified SENP8, Z-RLRGG-aminoluciferin cleavage, luminescence. inhibition, % at 10 µM. actives 1.2% (n = 330,000). AID 2540; in the data active means inhibition above about 50%
SENP6 inh: blocks the human protease SENP6 | Recombinant SENP6 catalytic domain, aminoluciferin luminescence | inhibition, % at 10 µM | actives 1.8% (n = 330,000) | AID 2599;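 active means inhibition above about 50% at the single tested dose, limit read from the data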;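 further: plate controls were DMSO wells with enzyme for no effect and DMSO wells lacking enzyme for full effect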
SENP8 conf: confirmation of human SENP8 protease inhibitors. shares compounds with SENP7 block. Recombinant SENP8, Z-RLRGG-aminoluciferin luminescence, 60 min. inhibition, % at 12.5 µM. actives 40% (n = 6,200);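 active means mean inhibition across replicates above about 50%, limit read from the data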
SENP6 conf: confirmation of human SENP6 protease inhibitors. inhibition, % at 12.5 µM. AID 488915. actives 58% (n = 6,200). shares compounds with SENP7 block. recombinant SENP6, Z-RLRGG-aminoluciferin luminescence
SENP7 conf: confirmation of human SENP7 protease inhibitors | shares compounds with SENP7 block | recombinant SENP7, Z-RLRGG-aminoluciferin luminescence, 40 min | inhibition, % at 12.5 µM | actives 69% (n = 6,200)
Casp3 select: inhibits human caspase-3 in SENP selectivity test. shares compounds with SENP7 block. purified caspase-3, Z-DEVD-aminoluciferin luminescence, 60 min. inhibition, % at 12.5 µM. actives 60% (n = 6,200);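 active means mean inhibition above about 50%, limit read from the data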;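 further: plate controls were enzyme with DMSO for no effect and wells without caspase-3 for full effect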
Target sequence (P42574 28-227 limits assumed): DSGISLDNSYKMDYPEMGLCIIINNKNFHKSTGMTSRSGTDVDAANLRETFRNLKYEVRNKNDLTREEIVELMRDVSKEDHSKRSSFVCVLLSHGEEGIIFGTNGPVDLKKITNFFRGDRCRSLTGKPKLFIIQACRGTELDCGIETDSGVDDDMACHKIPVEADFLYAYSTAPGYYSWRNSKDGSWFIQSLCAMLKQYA
Luc interf: luminescence interference (SENP counter-screen); AID 488919; actives 39% (n = 6,200); shares compounds with SENP7 block; Pre-incubated SENP8/Z-RLRGG-aminoluciferin, luciferase luminescence interference; inhibition, % at 12.5 µM;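 active means mean inhibition above about 50% when retested at one dose, limit read from the data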;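 further: plate controls were DMSO wells with completed reaction for no effect and substrate without enzyme for full effect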
* = called active by the depositor; . = not tested or not shown. A selection: hits, their analogues and other compounds. The true share with any hit is near 2.5%.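 How the source made its calls, unless noted: active means mean inhibition above about 50% in the one-dose retest (limit read from the data); inactive means the rest.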

SMILES	SENP8 block-1	SENP1 FRET inh	SENP7 block	SENP8 block-2	SENP6 inh	SENP8 conf	SENP6 conf	SENP7 conf	Casp3 select	Luc interf
Cn1sc(NC(=O)c2ccc(Cl)cc2)nc1=O	18	1	81*	67*	-7	49	37	69*	53*	52*
CN1C(C(=O)N2CCc3ccccc3C2)=CC(c2ccc(F)cc2)=NS1(=O)=O	-51	10	-1	9	-11	.	.	.	.	.
CCOc1ccc(OCc2ccc(C(=O)NN=Cc3ccc[nH]3)cc2)cc1	-338	0	93*	71*	93*	-1	0	3	16	29
O=C(COC(=O)c1ccc([N+](=O)[O-])s1)NCc1ccccc1	12	2	48	62*	73*	58*	72*	21	-1	-8
CCCNc1nc(N)nc(-c2cc(Cl)ccc2OC)n1	15	2	-2	-8	1	.	.	.	.	.
Cc1cccnc1Nc1nc(-c2ccc(O)cc2O)cs1	11	-1	27	56*	69*	81*	81*	92*	25	45
COC(=O)c1c(-c2cccnc2)csc1NC(=O)c1ccc2c(c1)OCO2	-465	-16	95*	73*	72*	12	21	21	36	0
O=C(Nc1nnc(SCC(=O)N2CCCCC2)s1)c1ccccc1F	-3	0	-6	-13	99*	-6	-10	-12	1	3
Nc1ccc(-n2ccnc2)cc1	18	1	1	-3	-1	.	.	.	.	.
Oc1ccccc1C=NN=C1c2ccccc2-c2ccccc21	22	4	.	.	.	.	.	.	.	.
CN(C)CCCNc1cc(O)c2ncccc2c1	-12	8	44	48	74*	19	62*	25	90*	-7
c1ccc(-c2nnc(-c3ccccn3)nn2)nc1	33	2	11	79*	14	-4	54*	85*	86*	66*
Cc1c(/C=N/Nc2ccc(F)cc2)c(O)n(C)c(=O)c1C#N	-8	-8	9	18	13	.	.	.	.	.
Cc1cc2nc(-c3ccc(SCC(=O)Nc4ccc(S(=O)(=O)NC5CC5)cc4)nc3)[nH]c2cc1C	-418	-8	63*	1	29	13	18	78*	39	20
CCCN1C(=O)c2ccc(C(=O)Nc3cc(C)ccc3O)cc2C1=O	12	3	97*	51*	-25	-22	20	52*	50*	1
C[C@@H]1CN([C@H](C)CO)C(=O)CCCn2cc(nn2)CO[C@H]1CN(C)C(=O)Nc1cccc(Oc2ccccn2)c1	4	1	.	.	.	.	.	.	.	.
COCCNC(=O)c1cc2nc3c(c(C(F)(F)F)n2n1)CCc1ccccc1-3	-428	-31	-8	-7	-14	.	.	.	.	.
Cc1ccc2oc(-c3ccccc3)nc2c1	-28	-2	93*	88*	95*	-5	75*	100*	46	9
COc1ccc(N)c2c1C(=O)c1ccccc1C2=O	29	4	.	.	.	.	.	.	.	.
CC[C@H](C)C(C(=O)N1CCN(C(=O)OC(C)(C)C)CC1)n1cc(C(CC(C)C)NC(=O)OC(C)(C)C)nn1 (stereo partly specified)	2	3	-6	-8	-1	.	.	.	.	.
